Each block holds one molecule with its values, some of them ahead of it.
What was measured:
Autotaxin [1] = molecular target: T1, Autotaxin (Homo sapiens, UniProt Q13822); test: Inhibition of recombinant human ATX assessed as reduction in choline release using LPC(16:0) as substrate incubated for 15 hrs
Procedure, shortened: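 Recombinant human ATX with 16:0 LPC as substrate. Single-point inhibition was tested at 30 μM, and IC50 values were determined.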

[2] = Protein binding in human plasma measured after 4 hrs by LC-MS/MS analysis; format: ADME, cell-free; conditions: read-out: PPB (converted)
[3] = AUC in Sprague-Dawley rat at 0.5 mg/kg, po administered as single cassette dosing by LC-MS/MS analysis; format: ADME, organism-based; conditions: in vivo
Procedure, shortened: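 Rat cassette dosing, 0.5 mg/kg oral; plasma AUC reported.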

Autotaxin [4] = molecular target: T1, Autotaxin; test: Inhibition of LysoPLD activity of ATX in human plasma assessed as reduction in choline release using LPC(16:0) as substrate incubated for 15 hrs; format: cell-free
Procedure, shortened: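 LysoPLD activity in human plasma with 16:0 LPC as substrate; IC50 determined.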

[5] = Protein binding in rat plasma measured after 4 hrs by LC-MS/MS analysis; format: ADME, cell-free; conditions: read-out: PPB (converted)
[6] = Octanol/phosphate buffer partition coefficient, LogD of compound at pH 7.4 mixed for 1 hr using benchtop-rotator followed by further incubation for 1 hr by ESI-LC-MS/MS analysis; format: physicochemical
MDA-MB-231 [7] = test: (§1) Potentiation of paclitaxel-induced antitumor activity against human MDA-MB-231 cells xenografted in SCID mouse assessed as tumor growth inhibition at 30 mg/kg, po administered twice daily for 32 days in combination with paclitaxel at 20 mg/kg, ip three times weekly for 5 weeks and measured on […] (reference value: 81.5%); format: functional
Procedure, shortened: (§2)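 MDA-MB-231 human breast tumour-bearing mice dosed orally at 30 or 100 mg/kg twice daily for 32 days. Where combined, paclitaxel was given at 20 mg/kg ip three times weekly for 5 weeks. Tumour volume was followed and reported at day 32. Tumour growth inhibition was taken from median tumour volume versus vehicle. Groups of n = 8–9 were compared by Student t test.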

[8] = Volume of distribution at steady state in Beagle dog at 0.3 mg/kg, iv administered as single dose by LC-MS/MS analysis; format: ADME, organism-based, Canis lupus familiaris; conditions: in vivo, read-out: Vdss
[9] = Cmax in Sprague-Dawley rat at 1 mg/kg, po administered as single dose by LC-MS/MS analysis; format: ADME, organism-based; set-up: dose 1 mg/kg, route oral; conditions: in vivo
[10] = Half life in Sprague-Dawley rat at 1 mg/kg, po administered as single dose by LC-MS/MS analysis; format: ADME, organism-based; conditions: in vivo
[11] = Cmax in Beagle dog at 1 mg/kg, po administered as single dose by LC-MS/MS analysis; format: ADME, organism-based, Canis lupus familiaris; set-up: dose 1 mg/kg, route oral; conditions: in vivo
[12] = Cmax in SCID mouse at 1 mg/kg, po administered as single dose by LC-MS/MS analysis; format: ADME, organism-based; set-up: dose 1 mg/kg, route oral; conditions: in vivo
[13] = Half life in SCID mouse at 1 mg/kg, po administered as single dose by LC-MS/MS analysis; format: ADME, organism-based; conditions: in vivo
[14] = Oral bioavailability in cynomolgus monkey at 1 mg/kg administered as single dose by LC-MS/MS analysis; format: ADME, organism-based, Macaca fascicularis; conditions: in vivo
[15] = Volume of distribution at steady state in Sprague-Dawley rat at 0.3 mg/kg, iv administered as single dose by LC-MS/MS analysis; format: ADME, organism-based; conditions: in vivo, read-out: Vdss
[16] = Clearance in cynomolgus monkey at 0.3 mg/kg, iv administered as single dose by LC-MS/MS analysis; format: ADME, organism-based, Macaca fascicularis; conditions: in vivo
MDA-MB-231 [17] = test: Antitumor activity against human MDA-MB-231 cells xenografted in SCID mouse assessed as tumor growth inhibition at 100 mg/kg, po administered twice daily for 32 days and […] relative to control; format: functional; conditions: MDA-MB-231, po, read-out: TGI; procedure, shortened: as §2
[18] = Oral bioavailability in Beagle dog at 1 mg/kg administered as single dose by LC-MS/MS analysis; format: ADME, organism-based, Canis lupus familiaris; conditions: in vivo
Autotaxin [19] = molecular target: T1, Autotaxin; test: In vivo inhibition of lysoPLD activity of ATX in SCID mouse plasma xenografted with human MDA-MB-231 cells at 100 mg/kg, po administered twice daily for 32 days in combination with paclitaxel at 20 mg/kg, ip three times weekly for 5 weeks and measured at 18 hrs post-last dose relative to control; format: functional, organism-based
[20] = Volume of distribution at steady state in cynomolgus monkey at 0.3 mg/kg, iv administered as single dose by LC-MS/MS analysis; format: ADME, organism-based, Macaca fascicularis; conditions: in vivo, read-out: Vdss
[21] = Half life in Beagle dog at 0.3 mg/kg, iv administered as single dose by LC-MS/MS analysis; format: ADME, organism-based, Canis lupus familiaris; conditions: in vivo
[22] = Half life in Beagle dog at 1 mg/kg, po administered as single dose by LC-MS/MS analysis; format: ADME, organism-based, Canis lupus familiaris; conditions: in vivo
[23] = Oral bioavailability in Sprague-Dawley rat at […] administered as single dose by LC-MS/MS analysis; format: ADME, organism-based; conditions: in vivo
Procedure, shortened: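 Single-dose rat PK, 1 mg/kg iv and 3 mg/kg po, n = 3. Plasma clearance was taken from the iv dose. Bioavailability was calculated from the iv and oral doses.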

[24] = Half life in cynomolgus monkey at 0.3 mg/kg, iv administered as single dose by LC-MS/MS analysis; format: ADME, organism-based, Macaca fascicularis; conditions: in vivo
Autotaxin [25] = molecular target: T1, Autotaxin; test: In vivo inhibition of lysoPLD activity of ATX in SCID mouse plasma xenografted with human MDA-MB-231 cells at 30 mg/kg, po administered twice daily for 32 days in combination with paclitaxel at 20 mg/kg, ip three times weekly for 5 weeks and measured at 18 hrs post-last dose relative to control; format: functional, organism-based
[26] = Half life in Sprague-Dawley rat at 0.3 mg/kg, iv administered as single dose by LC-MS/MS analysis; format: ADME, organism-based; conditions: in vivo
[27] = Clearance in Sprague-Dawley rat at 0.3 mg/kg, iv administered as single dose by LC-MS/MS analysis; format: ADME, organism-based; conditions: in vivo
[28] = Cmax in cynomolgus monkey at 1 mg/kg, po administered as single dose by LC-MS/MS analysis; format: ADME, organism-based, Macaca fascicularis; set-up: dose 1 mg/kg, route oral; conditions: in vivo
[29] = Clearance in Beagle dog at 0.3 mg/kg, iv administered as single dose by LC-MS/MS analysis; format: ADME, organism-based, Canis lupus familiaris; conditions: in vivo
MDA-MB-231 [30] = test: as §1, with “100” for “30”, “and” for “and measured on”; format: functional; procedure, shortened: as §2

Compound: O=C(O)c1ccc(CC(=O)N2CCc3c(n(Cc4cccc(F)c4)c4ncccc34)C2)cc1
fraction unbound at 4 h [2]: 0.01 | IC50 (Autotaxin [1]): 28 nM | logD at 1 h [6]: 0.67

Compound: O=C(O)CCCCCC(=O)N1CCc2c(n(Cc3ccccc3)c3ncccc23)C1
IC50 (Autotaxin [1]): 250 nM

Compound: O=C(C[C@H]1CC[C@@H](C(=O)O)CC1)N1CCc2c(n(Cc3cccc(F)c3)c3ncccc23)C1
fraction unbound at 4 h [2]: 0.004 | IC50 (Autotaxin [1]): 29 nM | logD at 1 h [6]: 1.45

Compound: O=C(O)c1cccc(CC(=O)N2CCc3c(n(Cc4cccc(F)c4)c4ncccc34)C2)c1
fraction unbound at 4 h [2]: 0.011 | IC50 (Autotaxin [1]): 100 nM

Compound: O=C(O)CCCC(=O)N1CCc2c(n(Cc3ccccc3)c3ncccc23)C1
IC50 (Autotaxin [1]): 830 nM

The next molecules have a lower IC50 (Autotaxin [1]) than those just listed; values first:

IC50 (Autotaxin [1]): 24 nM
Compound: CC(C)(CCC(=O)N1CCc2c(n(Cc3cccc(F)c3)c3ncccc23)C1)CC(=O)O

fraction unbound at 4 h [2]: 0.009 | IC50 (Autotaxin [1]): 22 nM | AUC [3]: 677 ng·h/mL | IC50 (Autotaxin [4]): 25 nM | fraction unbound at 4 h [5]: 0.039
Compound: C[C@]1(C(=O)O)CC[C@H](CC(=O)N2CCc3c(n(Cc4ccc(F)cc4F)c4ncccc34)C2)CC1

fraction unbound at 4 h [2]: 0.014 | IC50 (Autotaxin [1]): 12 nM | AUC [3]: 420 ng·h/mL | IC50 (Autotaxin [4]): 6.1 nM | fraction unbound at 4 h [5]: 0.054
Compound: O=C(CC12CCC(C(=O)O)(CC1)CC2)N1CCc2c(n(Cc3ccc(F)cc3)c3ncccc23)C1

Vd [8]: 1.86 L/kg | fraction unbound at 4 h [2]: 0.01 | Cmax [9]: 261 ng/mL | half-life [10]: 2.5 h | Cmax [11]: 1670 ng/mL | Cmax [12]: 124 ng/mL | half-life [13]: 5.4 h | bioavailability [14]: 30.8% | Vd [15]: 1.47 L/kg | IC50 (Autotaxin [1]): 10 nM | clearance [16]: 5.8 mL/min/kg | bioavailability [18]: 71.1% | inhibition (Autotaxin [19]): 99.3% | Vd [20]: 2.27 L/kg | half-life [21]: 8.9 h | AUC [3]: 842 ng·h/mL | half-life [22]: 5.9 h | bioavailability [23]: 51.6% | half-life [24]: 7.9 h | IC50 (Autotaxin [4]): 5.5 nM | inhibition (Autotaxin [25]): 97.1% | half-life [26]: 3.4 h | clearance [27]: 8.2 mL/min/kg | Cmax [28]: 63 ng/mL | clearance [29]: 4.7 mL/min/kg | fraction unbound at 4 h [5]: 0.049
Compound: O=C(CC12CCC(C(=O)O)(CC1)C2)N1CCc2c(n(Cc3ccc(F)cc3)c3ncccc23)C1
TGI (MDA-MB-231 [7]): 91.2% | inhibition in vivo at 100 mg/kg (MDA-MB-231 [17]): 14.7% | TGI (MDA-MB-231 [30]): 95.5%

Source: ChEMBL document CHEMBL4616716, “ONO-8430506: A Novel Autotaxin Inhibitor That Enhances the Antitumor Effect of Paclitaxel in a Breast Cancer Model” (ACS Med Chem Lett, 2020)
